Efa HMGR inh = inhibitors of E. faecalis class II HMGR, primary screen, biochemical, Enterococcus faecalis. 0.41% of 190,000 active. HMG-CoA reductase (Enterococcus faecalis, mvaE). inhibition, % at 10 µM. purified E. faecalis HMGR, NADPH absorbance 340 nm kinetic;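 active = inhibition above a set limit, the median over all tested compounds plus 3 SD, cut at about 9.5% in these data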;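 note: enzyme runs in reverse so mevalonate oxidation gives rising NADPH absorbance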
bCat nuc transl = modulators of beta-catenin nuclear translocation, primary screen, imaging, HeLa cells, immunofluorescence, high-content; 0.3% of 190,000 active; nuclear translocation activity, % at 5 µM; AID 1665, 2009;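 active = nuclear translocation activity above 50% at 5 µM, with a well cell count of 50 or more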;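 note: per-cell ratio of nuclear to cytoplasmic median beta-catenin stain intensity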
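System: HeLa cells, endogenous beta-catenin; compound dosing: 5 µM primary single dose, 0.1% DMSO, 0.02–20 µM confirmation series; incubation: 24 h compound exposure at 37°C, 5% CO2; signal: beta-catenin immunofluorescence imaging with DAPI; evaluation: % activation, nuclear-to-cytoplasmic median beta-catenin signal ratio per cell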
EP2 modulator = EP2 receptor modulators, cAMP readout, primary screen, cell-based, HTRF cAMP, PGE2 stimulation | Prostaglandin E2 receptor EP2 subtype (Homo sapiens), P43116 | EP2-expressing cells, cAMP HTRF FRET, PGE2 co-stimulation | induction, % at 25 µM | 0.83% of 260,000 active | AID 940, 2007;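 active = compounds whose cAMP rise, as percent of the full-agonist control response, exceeds 60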;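 note: rat C6 glioma line stably carrying human EP2 under a CMV promoter; the protocol text gives 20 µM as final concentration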
Target sequence (P43116 whole entry, looked up): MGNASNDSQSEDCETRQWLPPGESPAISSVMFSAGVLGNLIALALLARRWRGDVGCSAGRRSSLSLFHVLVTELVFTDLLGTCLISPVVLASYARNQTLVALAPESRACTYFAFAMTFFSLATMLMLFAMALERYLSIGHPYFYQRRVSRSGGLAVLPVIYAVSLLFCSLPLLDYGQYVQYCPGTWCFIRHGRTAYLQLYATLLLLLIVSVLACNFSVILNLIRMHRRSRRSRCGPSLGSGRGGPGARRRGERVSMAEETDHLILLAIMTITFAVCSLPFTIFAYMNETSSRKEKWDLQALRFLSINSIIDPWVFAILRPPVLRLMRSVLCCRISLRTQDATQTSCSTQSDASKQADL
MT stabilizer = microtubule stabilizers in HeLa cells, primary screen, imaging, high-content imaging; HeLa tubulin immunostaining HCS, 24 h; share of cells brighter than vehicle mean+2SD; % tubulin-high responders, % at 10 µM; 0.83% of 200,000 active; AID 2205, 2009;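 active = plate Z-score above 3 for both tubulin-high and condensed-nucleus cell shares, with cell loss under 80%, at 10 µM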;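 note: anti alpha tubulin signal scored within the nucleus-defined area of each cell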
Tb hexokinase = Trypanosoma brucei hexokinase 1 inhibitors, primary screen, biochemical, G6PDH-coupled NADH absorbance, MLSCN library; hexokinase 1 [Trypanosoma brucei]; recombinant TbHK1, G6PDH-coupled NADH A340; inhibition, % at 10 µM; 0.11% of 220,000 active; AID 1430, 2008;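 active = inhibition of 50% or more in the single-dose primary screen; inactive = inhibition below 50%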
EP2 antag = human EP2 receptor antagonists, primary screen, TR-FRET cAMP, C6 glioma cells; 0.52% of 260,000 active; C6 glioma cells expressing human EP2; cells stimulated with saturating PGE2; inhibition, % at 25 µM; Prostaglandin E2 receptor EP2 subtype (Homo sapiens), P43116;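 active = percent inhibition above 40 after rounding to a whole number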;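 note: rat C6 glioma host cells with rolipram phosphodiesterase inhibitor present; the protocol text gives 20 µM as final concentration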
EP2 cAMP induct = cAMP induction in EP2, EP4, beta2-AR and parental cells, confirmation, counter-screen for EP2 modulator project, cell-based, five parallel assays, C6 glioma, HEK293 | cAMP HTRF induction; plus low (about EC15) PGE2 agonist | calls only at 20 µM (by protocol) | shares compounds with EP2 modulator | 47% of 1,300 active;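 active = cAMP induction above 50% in the main assay while under 30% in all four parallel counter assays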;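 note: rat C6 glioma cells stably expressing human EP2 receptor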
Of the large screens only hits and unclear results are named; the others gave an inactive call (follow-up assays come after a bar, where shown). A selection: hits, their analogues and other compounds. The true share with any hit is near 2.4%.

O=C(O)[C@@H]1[C@H](C(=O)O)[C@@H](C(=O)O)C[C@H]1C(=O)O	EP2 modulator 61 (no result: Efa HMGR inh, bCat nuc transl, MT stabilizer, Tb hexokinase) | EP2 cAMP induct inactive
O=S(=O)(O)c1ccc2c(N=Nc3c(O)ccc4ccccc34)cccc2c1	EP2 modulator 75, EP2 antag 41 (no result: Efa HMGR inh, bCat nuc transl, MT stabilizer, Tb hexokinase) | EP2 cAMP induct inactive
COCCNC(=O)CN(CC1CCCO1)C(=O)CCC(=O)Nc1ccccn1 (stereo not given)	none
COc1ccc2cc3c(N)nn(C(=O)C4CCC(C(C)(C)C)CC4)c3nc2c1 (stereo not given)	EP2 modulator 69 | EP2 cAMP induct inactive
C#CCn1c(S(=O)(=O)Cc2ccc(F)cc2)nc(-c2ccccc2)c1-c1ccccc1	EP2 modulator 65.0 | EP2 cAMP induct active
CCNc1cc(S(=O)(=O)C(F)(F)F)ccc1N	none
CC(C)OCCCNC(=O)C(=O)NCc1cccs1	none (no result: Efa HMGR inh, bCat nuc transl, MT stabilizer, Tb hexokinase)
O=C(C1CC1)N1CCCc2cc(C(O)CN3CCC(C(F)(F)F)CC3)ccc21 (stereo not given)	none (no result: Efa HMGR inh, bCat nuc transl, MT stabilizer, Tb hexokinase)
COC(=O)C1=C(NC(=O)c2ccc(Br)cc2)CCS1	none
CC(=O)N(Cc1cccs1)Cc1cc2ccc(C)c(C)c2nc1Cl	EP2 modulator 77 | EP2 cAMP induct inactive
CC1=CC(C)(C)N2C(=O)C3(NCCc4c3[nH]c3ccccc43)c3cc(C)cc1c32 (stereo not given)	none (no result: Efa HMGR inh, MT stabilizer)
Cc1cc(C)c(S(=O)(=O)O)c(C)n1	EP2 modulator 77 | EP2 cAMP induct inactive
COc1ccc(-c2nc(-c3ccccc3)cs2)cc1OC	none (no result: Efa HMGR inh, bCat nuc transl, MT stabilizer, Tb hexokinase)
CC(O)CN(Cc1ccc2c(c1)OCO2)Cc1cnn(-c2ccccc2)c1 (stereo not given)	none (no result: Efa HMGR inh, bCat nuc transl, MT stabilizer, Tb hexokinase)
COCCNC(=O)C(c1ccc(F)cc1)N(CC1CCCO1)C(=O)CCC(=O)Nc1ccccn1 (stereo not given)	EP2 modulator 72 | EP2 cAMP induct inactive
COc1ccc(OC(=O)c2cccc([N+](=O)[O-])c2)c(C(=O)/C=C/c2cccs2)c1	EP2 modulator 76.7 (no result: bCat nuc transl) | EP2 cAMP induct inactive
Cn1ncc(N=Cc2ccccc2)c1C(N)=O	none
Cc1cc(C)c(S(=O)(=O)c2ccccc2)c(OC(=O)c2c(Cl)cc(Cl)cc2Cl)n1	EP2 modulator 75.7 | EP2 cAMP induct active
O=C(CSc1nnc(-c2ccco2)n1Cc1ccco1)NCc1ccco1	none (no result: Efa HMGR inh, bCat nuc transl, MT stabilizer, Tb hexokinase)
O=c1c2ccccc2c2ccccc2c(=O)n1Cc1ccco1	EP2 modulator 84 | EP2 cAMP induct inactive
CC(C)(Oc1ccc(Cl)cc1)C(=O)N(Cc1ccccc1)c1ccccn1	EP2 modulator 68.5 | EP2 cAMP induct active
COc1cc2c(cc1OC)-c1cc(Nc3ccccc3)nc(=O)n1CC2	none (no result: Efa HMGR inh, MT stabilizer)
CCN(CC)S(=O)(=O)c1ccc(C(=O)Nc2cc(C)cc(C)c2)cc1	none
CC1Cc2ccccc2N1C(=O)c1cccnc1 (stereo not given)	none
CC12CCCC(O)(C1)C1CC(C)(C)C1CC2 (stereo not given)	none (no result: Efa HMGR inh, bCat nuc transl, MT stabilizer, Tb hexokinase) | EP2 cAMP induct inactive
Cn1cc(C2=C(c3ccc(Cl)cc3Cl)C(=O)NC2=O)c2ccccc21	EP2 modulator 75.4 (no result: Efa HMGR inh, bCat nuc transl, MT stabilizer, Tb hexokinase) | EP2 cAMP induct active
NCCSc1nc(-c2ccccc2)c(-c2ccccc2)o1	none (no result: Efa HMGR inh, bCat nuc transl, MT stabilizer, Tb hexokinase)
S=C1NCCc2ccc(Cl)cc2C1c1ccccc1 (stereo not given)	Efa HMGR inh 16.6, EP2 modulator 74.6 | EP2 cAMP induct active
Cc1ccc(C)c2[nH]c(=O)c(CN(C(=O)Nc3ccccc3)C3CCCCC3)cc12	none (no result: Efa HMGR inh, bCat nuc transl, MT stabilizer, Tb hexokinase)
CCOC(=O)c1ccc(NC2=CC(=O)CC(c3ccco3)C2)cc1 (stereo not given)	none
N#CC1=C(N)S[C@H](C(=O)C23CC4CC(CC(C4)C2)C3)[C@H]1c1ccncc1	EP2 modulator 66 | EP2 cAMP induct inactive

From PubChem
